Experimental data collected from several papers.
Compare with care: the assays were run in different laboratories.
Species: human
Matrix: plasma

CN(C)CCc1c[nH]c2ccccc12  Cmax (intravenous, 9 mg, healthy volunteers, infusion): 20.8 ng/mL
C=C(C)[C@@H]1CC[C@]2(NCCN3CCS(=O)(=O)CC3)CC[C@]3(C)[C@H](CC[C@@H]4[C@@]5(C)CC=C(C6=CC[C@@](COc7ncccc7C#N)(C(=O)O)CC6)C(C)(C)[C@@H]5CC[C@]43C)[C@@H]12  Cmax (oral, 100 mg, fed): 390 ng/mL
C=CCNc1c(O)cc2c(O)c1C[C@@H](C)C[C@H](OC)[C@H](O)[C@@H](C)/C=C(\C)[C@H](OC(N)=O)[C@@H](OC)/C=C\C=C(/C)C(=O)N2  Cmax (intravenous, 400 mg/m², patients, infusion): 7800 ng/mL
CC[C@H](C)[C@H](NC(=O)[C@H](CC(C)C)NC(=O)[C@H](Cc1c[nH]c2ccccc12)NC(=O)[C@H](CCC(N)=O)NC(=O)[C@@H](NC(=O)[C@H](Cc1ccccc1)NC(=O)[C@H](C)NC(=O)[C@H](CCCCNC(=O)COCCOCCNC(=O)COCCOCCNC(=O)CC[C@H](NC(=O)CCCCCCCCCCCCCCCCCCC(=O)O)C(=O)O)NC(=O)[C@H](CCC(N)=O)NC(=O)[C@H](C)NC(=O)[C@@H](NC(=O)[C@H](CCCCN)NC(=O)[C@H](CC(=O)O)NC(=O)[C@H](CC(C)C)NC(=O)C(C)(C)NC(=O)[C@@H](NC(=O)[C@H](CO)NC(=O)[C@H](Cc1ccc(O)cc1)NC(=O)[C@H](CC(=O)O)NC(=O)[C@H](CO)NC(=O)[C@@H](NC(=O)[C@H](Cc1ccccc1)NC(=O)[C@@H](NC(=O)CNC(=O)[C@H](CCC(=O)O)NC(=O)C(C)(C)NC(=O)[C@@H](N)Cc1ccc(O)cc1)[C@@H](C)O)[C@@H](C)O)[C@@H](C)CC)[C@@H](C)CC)C(C)C)C(=O)N[C@@H](C)C(=O)NCC(=O)NCC(=O)N1CCC[C@H]1C(=O)N[C@@H](CO)C(=O)N[C@@H](CO)C(=O)NCC(=O)N[C@@H](C)C(=O)N1CCC[C@H]1C(=O)N1CCC[C@H]1C(=O)N1CCC[C@H]1C(=O)N[C@@H](CO)C(N)=O  Cmax (subcutaneous, 0.5 mg, multiple doses, healthy volunteers): 77.8 ng/mL
CC(=C/C=C/C(C)=C/C(=O)O)/C=C1\CCCc2ccccc21  Cmax (oral, 20 mg, single dose, fasted, healthy volunteers): ~70 ng/mL
Cc1ncc2n1-c1ccc(Cl)cc1C(c1ccccc1F)=NC2  Cmax (oral, 2 mg, single dose): 9.74 ng/mL
c1cc([C@H]2CC[C@]3(CC2)OO[C@]2(O3)C3CC4CC(C3)CC2C4)ccc1OCCN1CCOCC1  Cmax (oral, 800 mg, patients): 1710 ng/mL
N=C(N)NCCC[C@@H](NC(=O)[C@@H](N)Cc1ccccc1)C(=O)N[C@@H](Cc1ccccc1)C(=O)N[C@@H](CCCCN)C(N)=O  Cmax (subcutaneous, 5 mg, multiple doses, once daily, patients): 212 ng/mL
